Screens (PubChem BioAssay)
PGC1a acetyl inh: inhibitors of PGC1a acetylation signal, primary screen, cell-based, U2OS, AlphaScreen, inhibitor mode; AlphaScreen anti-acetyl-lysine; with virally co-expressed GCN5 acetyltransferase; inhibition, % at 15.6 µM; 0.17% of 350,000 active;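 active = every replicate shows inhibition of at least 40%; inconclusive = mean inhibition at least 40% but some replicate below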;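 note: 0% = neutral control wells and 100% = positive control wells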
Xi reactivation: activators of inactive X chromosome reactivation, primary screen, imaging, XiGFP fibroblasts, GFP high-content imaging, set 2; XiGFP mouse fibroblasts, % GFP-positive cells imaging, 3 d; cells co-treated with 5-aza-dC sensitizer; scaled so ellipticine positive control = 100%; activation, % at 7.58 µM; 0.055% of 360,000 active; AID 743238, 2013;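 active = mean normalized replicate activation at least 10% and every replicate at or above 10%; inconclusive = only one of the two criteria met; inactive = mean below 10% and not all replicates reach 10%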;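 note: 0% = median of on-plate neutral control wells and 100% = ellipticine 6 µM median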
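assay system = SV40-immortalized XiGFP fibroblast cells, line 68-5-11 | buffer or medium = DMEM plus 5-aza-dC sensitizer | doses = single-point pinned compound dosing | times = 3-day compound exposure, then 15 min fixation at room temperature | benchmarks = positive control ellipticine, 6 µM final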
FN deposit inh: inhibitors of fibronectin matrix deposition, primary screen, AH1F cells, Alexa488-fibronectin fluorescence, plate reader; AH1F fibroblasts, overnight; AID 743247, 2014; 0.086% of 350,000 active; inhibition, % at 12.6 µM;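 active = mean inhibition across replicates of 30% or more, regardless of how many single replicates reach that level; inconclusive = mean under 30% yet at least half of replicates reach 30%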;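 note: positive control wells lacked labelled fibronectin entirely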
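Measured by – fluorescence 485/525 nm · System – AH1F fibroblast monolayer, labelled fibronectin deposition · Amount – 10000 cells per well · Buffer or medium – serum-reduced DMEM (2% serum) · Doses – single dose, pinned · Also added – fluorescent fibronectin at 24 nM final · Schedule – 1 h cell attachment, overnight exposure to compound and label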
DENV2 CPE: inhibitors of DENV2 cytopathic effect, primary screen, cell-based, plate reader, single concentration; DENV2-infected cells, cytopathic effect rescue; 1.7% of 350,000 active; CPE inhibition, % at 9.99 µM; in the data active = CPE inhibition above about 20%, passing the limit was not always enough; inconclusive = no clear call, values can overlap the other calls; tested in BHK-21 cells;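 note: 0% = median of neutral control wells and 100% = median of positive control wells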
Cneo AK release: Cryptococcus neoformans cell lysis inducers, primary screen, AK release luminescence, single concentration; lysis activity, % at 15 µM; AID 651654, 2012; 0.2% of 360,000 active; C. neoformans lysis, adenylate kinase release luminescence, 4 h; normalised: neutral wells 0, clomiphene wells 100;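 active = mean lysis activity across replicates of at least 80%, whatever share of replicates individually reach that level; inactive = mean lysis activity below 80%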
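Test system: log-phase Cryptococcus neoformans yeast cells. Input: 5 × 10^6 yeast cells/mL. Medium: fresh YPD growth medium. Doses: single dose. Incubation: static 4 h at 37 °C with compound, 1 h detection. Measured by: luminescent adenylate kinase detection reagent. Read-out: signal increase indicating cell lysis. Benchmarks: Clomiphene.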
CFTR F508del cor: F508del CFTR correction, initial screen, CFBE line, single point; CFBE cells, YFP halide quenching; stimulated with forskolin plus potentiator P3; % fluorescence drop versus neutral controls; activity (quench increase), % at 7.58 µM; 0.36% of 350,000 active; AID 720511, 2013;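 active = mean added fluorescence quench of at least 8% versus neutral control, with both replicates also reaching 8%; inconclusive = only one of the mean or replicate conditions met; inactive = mean below 8% and not both replicates reaching 8%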;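 note: cells transiently co-express mutant CFTR-F508del with the halide-sensitive YFP; corrector assay measuring rescue of mutant channel to the surface after 24 h compound exposure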
An asterisk follows results filed as active; ? = inconclusive; / = no result shown; ! = not active in a repeat. In the library only some 1.9% were active in any assay of this set; here they are far more common.

SMILES	PGC1a acetyl inh	Xi reactivation	FN deposit inh	DENV2 CPE	Cneo AK release	CFTR F508del cor
CCCN(C)C[C@H]1Oc2ncc(C#CC3(O)CCCC3)cc2C(=O)N([C@H](C)CO)C[C@H]1C	2.0	-0.1	-0.2	26.8*	-3.5	0.3
CCN1CCN(S(=O)(=O)c2ccc(C(=O)Nc3sc4c(c3C(N)=O)CCN(CC)C4)cc2)CC1	3.3	53.8*	0.7	2.2	-1.6	1.7
CO[C@@H]1CN(C)C(=O)c2ccc(NS(=O)(=O)c3cn(C)cn3)cc2OC[C@@H](C)N(CC2CC2)C[C@H]1C	-0.1	0.2	-1.8	21.4*	49.1	-2.8
COc1ccc(Cc2nnc(NC(=O)c3ccc(F)cc3)s2)cc1OC	-10.9	0.3	-8.5	3.5	-1.6	8.6*
CC(C)CC#Cc1cnc2c(c1)C(=O)N([C@H](C)CO)C[C@H](C)[C@@H](CN(C)C(=O)C1CCOCC1)O2	-7.5	-1.2	/	-6.2	2.9	-2.5
CO[C@@H]1CN(C)C(=O)c2cc(NS(=O)(=O)c3cccc(C)c3)ccc2OC[C@@H](C)NC[C@H]1C	0.1	-0.1	-10.0	14.8	103.9*	2.9
C[C@H]1CN([C@@H](C)CO)S(=O)(=O)c2ccc(-c3ccccc3F)cc2O[C@H]1CN(C)Cc1ccncc1	-0.8	0.0	-14.4	21.1*	-3.8	2.8
CCCCCC(=O)NC1CCCCN(C)C1=O (stereo not drawn)	/	0.2	2.6	75.5*	/	1.7
COc1ccc(NC(=O)C(=O)c2cn(CC(=O)N3CCCC3)c3ccccc23)cc1OC	-4.7	0.0	4.7	6.0	0.2	9.3*
COc1ccc(S(=O)(=O)Nc2ccc3c(c2)C(=O)N([C@@H](C)CO)C[C@@H](C)[C@H](CN(C)S(=O)(=O)c2ccc(Cl)cc2)O3)cc1	-11.6	-0.1	/	84.6*	8.4	2.6
C[C@H](CO)N1C[C@H](C)[C@@H](CN(C)C(=O)Cc2ccccn2)Oc2ncc(-c3ccccc3)cc2C1=O	7.0	0.2	-6.0	-3.7	3.1	1.8
CCC(=O)N[C@@H]1CC[C@H](CC(=O)NCc2ccccc2OC)O[C@H]1CO	3.2	0.1	/	4.9	50.8	-2.5
CCc1ccc(C(=O)NNC(=O)c2c(CC)noc2C)cc1	/	0.0	-0.1	37.1*	1.1	-2.2
Cc1ccc(S(=O)(=O)N(C)C[C@H]2OCCCC[C@@H](C)Oc3ccc(NC(=O)NC(C)C)cc3C(=O)N([C@@H](C)CO)C[C@H]2C)cc1	-11.0	0.1	-2.6	12.5	-1.5	3.3
COc1ccccc1S(=O)(=O)N[C@H]1C=C[C@H](CC(=O)NCc2cccc(F)c2)O[C@@H]1CO	-2.2	0.0	-11.1	10.7	2.6	1.4
CCCN1C[C@@H](C)[C@H](OC)CN(C)C(=O)c2ccc(NC(=O)c3cccc(F)c3)cc2OC[C@@H]1C	-15.1	0.1	-3.1	7.7	114.7*	-0.2
Cc1ccc(S(=O)(=O)Nc2ccc3c(c2)C(=O)N([C@@H](C)CO)C[C@H](C)[C@H](CN(C)C(=O)NC(C)C)O3)cc1	-15.5	-0.8	/	31.9*	-4.0	2.6
CC(=O)N1[C@@H](CO)[C@@H](c2ccc(-c3cccc(F)c3)cc2)[C@@H]1CNC(=O)C1CC1	-5.5	-0.1	-10.6	6.6	-1.1	3.7
CCCc1cc(C(=O)OC)c(NC(=O)CCC(=O)O)s1	6.4	-0.1	33.1*	5.1	/	-0.3
COc1cc(-c2cnc3c(NC=O)cc(-c4ccc(C)cc4)cn23)cc(OC)c1OC	-89.1	2.2	-46.3	94.6*	1.2	4.3
Cc1ccc(S(=O)(=O)N(C)C[C@@H]2OCCCC[C@H](C)Oc3ccc(NC(=O)Nc4ccc(C(F)(F)F)cc4)cc3C(=O)N([C@@H](C)CO)C[C@H]2C)cc1	1.9	0.3	1.5	23.4*	-2.9	2.9
CC(C)NC(=O)NCC[C@H]1CC[C@H](NC(=O)CN(C)C)[C@H](CO)O1	11.2	-0.1	5.7	-4.5	101.5*	-1.9
CCCC#Cc1cnc2c(c1)C(=O)N([C@H](C)CO)C[C@@H](C)[C@@H](CN(C)C(=O)Nc1ccc(OC)cc1)O2	-0.7	0.6	0.3	0.3	-0.6	-0.7
CNC[C@H]1Oc2c(NC(=O)c3cc(C)nn3C)cccc2C(=O)N([C@H](C)CO)C[C@@H]1C	4.5	-0.4	/	12.7	0.3	1.5
COc1ccc(C#Cc2ccc([C@H]3[C@H]4CN(C(=O)Nc5ccccc5)CCCCN4[C@H]3CO)cc2)cc1	-4.0	0.0	/	-2.1	44.0	0.9
SMILES	PGC1a acetyl inh	Xi reactivation	FN deposit inh	DENV2 CPE	Cneo AK release	CFTR F508del cor
Cc1ccccc1S(=O)(=O)N[C@@H]1CC[C@@H](CCn2cc(Cc3ccccc3)nn2)O[C@@H]1CO	1.3	0.0	2.2	-0.5	-2.2	-6.5
CN(c1cccnc1)c1ccc(NC(=O)Cc2c[nH]c3ccccc23)cc1-c1ccc(F)c(F)c1	/	0.0	-6.3	0.8	/	-1.8
COc1ccc2c3c(n(C)c2c1)[C@H](CO)N(CC1CC1)CC31CCN(C(=O)c2cccnc2)CC1	-8.2	0.4	/	7.6	/	-0.8
CN(C)c1cccc(C(=O)Nc2cc(C(F)(F)F)ccc2-n2cnc3ccccc32)c1	/	0.5	-0.9	24.9*	/	-0.3
O=S(=O)(c1ccccc1)N1C[C@H]2[C@@H](c3ccccc31)[C@@H](CO)N2Cc1ccccc1	-7.9	0.0	/	27.3*	-1.5	1.5
COc1ccc(NC(=O)N(C)C[C@H]2Oc3ncc(C#CC(C)C)cc3C(=O)N([C@@H](C)CO)C[C@H]2C)cc1	19.2	0.0	-16.6	38.9*	3.0	-3.3
CN(C)CC(=O)N1[C@H](C#N)[C@H](c2ccc(C#CC3CCCC3)cc2)[C@@H]1CO	-30.9	0.0	-5.9	31.0*	3.0	0.4
COc1ccc(S(=O)(=O)Nc2cccc3c2O[C@H](CN(C)Cc2ccccc2)[C@H](C)CN([C@@H](C)CO)C3=O)cc1	-14.9	-1.3	/	-1.5	-3.7	2.7
C[C@H](CO)N1C[C@H](C)[C@H](CN(C)C(=O)NC2CCCCC2)Oc2cc(C#Cc3cccc(F)c3)ccc2S1(=O)=O	?	-0.1	0.0	-0.3	57.3	8.4*
O=C(O)c1ccccc1-c1c2cc(I)c(=O)c(I)c-2oc2c(I)c(O)c(I)cc12	-16.3	0.3	-2.3	?	-1.7	8.7*!
CN1C(=O)c2cc(NC(=O)C3CCCC3)ccc2OC[C@H]2O[C@H](CC(=O)NCCc3ccncc3)CC[C@H]21	5.8	0.0	0.9	165.6*	/	0.3
COCC(=O)Nc1ccc2c(c1)[C@@H]1C[C@H](CC(=O)NCCN3CCCCC3)O[C@@H](CO)[C@@H]1O2	2.1	0.1	-7.1	-5.0	3.6	-3.0
CCCC(=O)Nc1ccc2c(c1)C(=O)N(C)C[C@H](OC)[C@H](C)CN(CCC(F)(F)F)[C@@H](C)CO2	-2.1	0.3	-6.8	22.5*	1.8	-0.5
C[C@@H]1CN([C@@H](C)CO)C(=O)c2cc(NC(=O)Cc3ccccc3)ccc2O[C@@H](C)CCCCO[C@@H]1CN(C)CC1CCCCC1	-4.8	-1.0	/	25.7*	54.2	-0.1
